High-throughput results from PubChem.
PKA-R1A act: activates the PKA-R1A holoenzyme complex. P00514+P68181. PKA-R1A dissociation, Cy5-IP20 fluorescence polarization; scaled: DMSO 0%, 113 µM cGMP 100%. activation, % at 11.4 µM. hit rate 0.083% among 340,000. AID 504707;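 active = percent activation above the mean of all tested compounds plus 3 SD, cut at about 19% in these data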;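 also: higher means more PKAc released from R1A so a rise in polarization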
MsrA inhibitor: inhibits bovine methionine sulfoxide reductase A; purified bovine MsrA, absorbance read-out; inhibition, % at 15.5 µM; hit rate 0.75% among 360,000; AID 651718; in the data active = inhibition above about 4.5%
PKA-R2B act: PKA-R2B complex activation. P22694+P31323. PKA-R2B holoenzyme dissociation, Cy5-IP20 fluorescence polarization; R2B truncated from residue 108, S112A mutant; 0% DMSO only, 100% 113 µM cGMP. activation, % at 11.4 µM. hit rate 0.079% among 340,000. AID 504700;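 active = activation above a cutoff set at the mean over all compounds plus 3 SD, cut at about 18% in these data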;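 also: higher means more holoenzyme dissociation and a rise in polarization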
Target sequence (P31323 whole entry, looked up, other chains not shown, the tested form may be a part): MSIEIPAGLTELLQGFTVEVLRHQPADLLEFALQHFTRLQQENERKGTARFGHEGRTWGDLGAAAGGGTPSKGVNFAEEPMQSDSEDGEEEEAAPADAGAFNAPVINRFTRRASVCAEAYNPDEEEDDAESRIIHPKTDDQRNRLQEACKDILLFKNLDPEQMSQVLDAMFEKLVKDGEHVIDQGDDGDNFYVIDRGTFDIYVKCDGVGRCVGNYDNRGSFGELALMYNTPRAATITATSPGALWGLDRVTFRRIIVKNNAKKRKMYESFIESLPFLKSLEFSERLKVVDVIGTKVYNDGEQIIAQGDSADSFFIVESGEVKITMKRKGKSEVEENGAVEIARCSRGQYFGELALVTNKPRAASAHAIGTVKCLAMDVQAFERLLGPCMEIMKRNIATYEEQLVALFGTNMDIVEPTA
IMP-1 inh: blocks Pseudomonas aeruginosa IMP-1 metallo-beta-lactamase; purified IMP-1, nitrocefin hydrolysis, epi-absorbance fluorescence; hit rate 0.45% among 290,000; inhibition, % at 5.6 µM;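 active = inhibition above the mean plus 3 SD of all compounds in the same screening run, cut at about 4.5% in these data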
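System: purified IMP-1 / Input: IMP-1 dispensed at 0.2 nM / Medium: 50 mM HEPES pH 7.1, 50 µM ZnSO4, 0.05% Brij 35 / Timing: 15 min enzyme–compound preincubation, then 25 min nitrocefin reaction, 25 °C / Technique: plate fluorescence quenching by hydrolysis product, ex 480/em 530 nm / Repeats: singlicate testing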
bovine MsrA act: activates bovine MsrA enzyme | activation, % at 10.6 µM | purified bovine MsrA, absorbance read-out | AID 602163 | hit rate 0.3% among 360,000; in the data active = activation above about 7.5%
VIM-2 inhibitor: blocks Pseudomonas aeruginosa VIM-2 metallo-beta-lactamase; inhibition, % at 5.6 µM; hit rate 0.89% among 290,000; purified VIM-2, nitrocefin hydrolysis, epi-absorbance fluorescence; AID 1527;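 active = inhibition above the mean of all tested compounds plus 3 SD, cutoff set per screening run, cut at about 7.5% in these data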;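 also: red hydrolysis product quenches plate fluorescence so inhibitors raise well fluorescence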
VIM-2 inh confirm: VIM-2 inhibition, confirmation assay. inhibition, % at 5.6 µM. hit rate 73% among 200. shares compounds with IMP-1 inh. purified VIM-2 enzyme, nitrocefin absorbance; in the data active = inhibition above about 8%
TEM-1 counter: blocks E. coli TEM-1 beta-lactamase, VIM-2 IMP-1 counter-screen | shares compounds with IMP-1 inh | nitrocefin absorbance inhibition | inhibition, % at 5.6 µM | hit rate 50% among 200 | AID 2184; in the data active = inhibition above about 0.66%
IMP-1 inh conf: confirmation of P. aeruginosa IMP-1 metallo-beta-lactamase inhibitors. shares compounds with IMP-1 inh. purified IMP-1 enzyme, absorbance substrate hydrolysis. inhibition, % at 5.6 µM. hit rate 60% among 200; in the data active = inhibition above about 4.9%
A number is an active result; n = inactive; x = no result given. Compounds with a hit are over-represented: about 2.1% of the library has one in this group of screens.

SMILES	PKA-R1A act	MsrA inhibitor	PKA-R2B act	IMP-1 inh	bovine MsrA act	VIM-2 inhibitor	VIM-2 inh confirm	TEM-1 counter	IMP-1 inh conf
CCCCN(C)C1=CC2=CC(=C(C#N)C#N)CCC2CC1 (stereo unspecified)	n	n	n	43	n	30	53	79	50
CCc1nc2ccc(C(=O)Nc3cccc(NS(C)(=O)=O)c3)cn2c1N(C)Cc1nccn1C	x	n	x	x	n	x	x	x	x
CC(=O)Oc1ccc2c(c1)Oc1cc(OC(C)=O)ccc1C21OC(=O)c2ccccc21	n	x	n	140	n	143	14	3.3	4.7
CCN(CC)C1=CC2=CC(=C(C#N)C#N)CCC2CC1 (stereo unspecified)	n	n	n	47	n	36	60	79	58
O=P(O)(O)COc1ccccc1P(=O)(c1ccccc1)c1ccccc1	n	n	n	5.3	n	12	16	n	n
Cc1cccc(C(=O)NN2C(=O)C3C(c4ccccc4)C=CC(c4ccccc4)C3C2=O)c1 (stereo unspecified)	n	n	n	21	n	n	n	n	n
O=C(C1CC1)N1CCc2cc(Br)c(S(=O)(=O)N3CCCCCC3)cc21	n	n	n	x	n	x	x	x	x
CC(C)c1nnc(N2C(=O)C(O)=C(C(=O)c3cccs3)C2c2ccccc2)s1 (stereo unspecified)	n	n	n	7.2	n	17	n	n	n
CSc1ccc(S(=O)(=O)NCC(=O)OC(C)C(=O)NCc2ccccc2)cc1[N+](=O)[O-] (stereo unspecified)	n	n	n	x	n	x	x	x	x
CCN(CC)C(=O)C1c2ccccc2Oc2ccccc21	n	n	n	17	n	18	n	1.6	n
S=C1NCN(CC2CC2)CN1	x	n	x	x	x	x	x	x	x
CCOC(=O)N(C)C[C@H]1OCc2cn(nn2)CCCC(=O)N([C@@H](C)CO)C[C@@H]1C	x	n	x	x	x	x	x	x	x
COc1ccccc1N1N=C(c2ccc([N+](=O)[O-])cc2)CC1c1ccccc1 (stereo unspecified)	n	n	n	35	n	31	18	27	16
COc1ccccc1/C=N/NC(=O)c1cccc(NC(=O)c2ccccc2Cl)c1	n	n	n	n	n	n	x	x	x
